Experimental data as given in ChEMBL document CHEMBL1772988, “(-)-Epigallocatechin-3-O-gallate induces nonapoptotic cell death in leukemia cells independent of the 67 kDa laminin receptor” (2011).
Activity calls are given as the source filed them. The calls are words filed in the database; no cut-off is given here.

Assays:
Raji [1] = assay: Induction of myeloperoxidase expression in human Raji cells after 24 hrs by flow cytometry; format: functional
How it was run: (§1)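 Untreated cells seeded at 1 × 10^5 cells/mL and grown 24 h. Fixed/permeabilised with Cytofix/Cytoperm for 20 min on ice. Stained with mouse anti-MPO mAb (1% v/v) for 1 h at room temperature, then goat anti-mouse IgG-FITC (1% v/v) for 1 h in the dark. Basal intracellular MPO read by flow cytometry.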

Raji [2] = assay: Cytotoxicity against human Raji cells assessed as cell growth inhibition after 7 days by trypan blue based microscopic analysis; format: functional
How it was run: (§2)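 Cells seeded at 2 × 10^3 cells/mL in culture medium with 1 nM–10 μM compound and cultured 7 days. HL60 and Raji were grown in RPMI 1640, K562 in F-12, UT-7 in IMDM with TPO 10 ng/mL; all media had 10% heat-inactivated FBS, 37 °C, 5% CO2. Viable trypan blue-excluding cells counted by hemacytometer; growth rate = viable treated/viable untreated. Means ± SD.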

Raji [3] = assay: Induction of apoptosis in human Raji cells assessed as necrotic cells at 10 uM after 6 hrs by measuring phosphatidylserine translocation using annexin V-FITC/propidium iodide staining by FACS (reference value: 3.4 %); format: functional
Raji [4] = assay: Induction of apoptosis in human Raji cells assessed as intracellular caspase-3 activation after 24 hrs (reference value: 3.4 %); format: functional
HL-60 [5] = assay: Growth inhibition against human HL60 cells assessed as cell viability at 10 uM preincubated with N-acetyl-L-cysteine for 30 mins measured after 48 hrs by trypan blue based microscopic analysis; format: functional
How it was run: (§3)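 Cells preincubated 30 min at 37 °C with 10 mM NAC, then seeded (Raji 1 × 10^5, HL60 5 × 10^4 cells/mL) and treated with 10 μM EGCG for 48 h. Viable cells were counted after trypan blue exclusion by hemacytometer. Growth rate = viable treated/viable untreated cells. Means ± SD of more than three experiments in triplicate wells.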

HL-60 [6] = assay: Induction of 67 kDa laminin receptor expression in human HL60 cells after 24 hrs by flow cytometry analysis; format: functional, cell-based
How it was run: (§4)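 Untreated cells seeded at 1 × 10^5 cells/mL and grown 24 h. Harvested cells labelled with mouse anti-67 LR IgM in 0.5% BSA/PBS for 1 h on ice, then anti-mouse IgM-FITC for 30 min at 4 °C in the dark. Read by flow cytometry.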

Raji [7] = assay: Induction of apoptosis in human Raji cells assessed as early apoptotic cells at 10 uM after 24 hrs by measuring phosphatidylserine translocation using annexin V-FITC/propidium iodide staining by FACS (reference value: 3.7 %); format: functional
Raji [8] = assay: Cell cycle arrest in human Raji cells by assessed as accumulation at subG1 phase at 10 uM using propidium iodide staining by flow cytometry in presence of superoxide dismutase and catalase; format: functional
How it was run: (§5)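 Cells treated with 10 μM EGCG for 48 h, with or without SOD (5 U/mL) plus catalase (30 U/mL) in the medium. Harvested cells permeabilised in PBS with 0.1% Triton X-100 for 5 min on ice, stained with propidium iodide (50 μg/mL), and analysed by flow cytometry for sub-G1 fraction.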

Raji [9] = assay: Induction of apoptosis in human Raji cells assessed as intracellular caspase-3 activation after 48 hrs (reference value: 3.4 %); format: functional
Raji [10] = assay: Induction of intracellular reactive oxygen species production in human Raji cells at 10 uM after 1 to 3 hrs by flow cytometry; format: functional, cell-based
How it was run: (§6)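 Cells treated with 10 μM EGCG for 1 and 3 h. Then 1 × 10^5 cells stained with 5 μM H2-DCFDA for 25 min at 37 °C, washed and resuspended in PBS. Oxidised-probe fluorescence read by flow cytometry. Means ± SD of more than three separate experiments.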

K562 [11] = assay: Induction of intracellular reactive oxygen species production in human K562 cells at 10 uM after 1 to 3 hrs by flow cytometry; format: functional, cell-based; how it was run: as §6
HL-60 [12] = assay: Induction of apoptosis in human HL60 cells assessed as intracellular caspase-3 activation after 48 hrs (reference value: 1.3 %); format: functional
HL-60 [13] = assay: Cytotoxicity against human HL60 cells assessed as cell growth inhibition after 7 days by trypan blue based microscopic analysis; format: functional; how it was run: as §2
Raji [14] = assay: Induction of apoptosis in human Raji cells assessed as necrotic cells at 10 uM after 24 hrs by measuring phosphatidylserine translocation using annexin V-FITC/propidium iodide staining by FACS (reference value: 3.4 %); format: functional
HL-60 [15] = assay: Induction of intracellular reactive oxygen species production in human HL60 cells at 10 uM after 1 to 3 hrs by flow cytometry; format: functional, cell-based; how it was run: as §6
Raji [16] = assay: Induction of apoptosis in human Raji cells assessed as late apoptotic or secondary necrotic cells at 10 uM after 6 hrs by measuring phosphatidylserine translocation using annexin V-FITC/propidium iodide staining by FACS (reference value: 2.2 %); format: functional
Raji [17] = assay: Induction of apoptosis in human Raji cells assessed as necrotic cells at 10 uM by measuring phosphatidylserine translocation using annexin V-FITC/propidium iodide staining by FACS; format: functional, cell-based; settings: TDE = time-dependent effect
Raji [18] = assay: Cell cycle arrest in human Raji cells by assessed as accumulation at subG1 phase at 10 uM using propidium iodide staining by flow cytometry; format: functional; how it was run: as §5
HL-60 [19] = assay: Growth inhibition against human HL60 cells assessed as cell viability at 10 uM after 48 hrs by trypan blue based microscopic analysis in presence of superoxide dismutase and catalase; format: functional
How it was run: (§7)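 Raji cells were seeded at 1 × 10^5 cells/mL and HL60 at 5 × 10^4 cells/mL. Medium held SOD (5 U/mL), catalase (30 U/mL) or both, plus 10 μM EGCG, for 48 h. Viable cells counted after trypan blue by hemacytometer; growth rate relative to untreated. Means ± SD of more than three experiments in triplicate wells.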

HL-60 [20] = assay: Growth inhibition against human HL60 cells assessed as cell viability at 10 uM after 24 hrs by trypan blue based microscopic analysis; format: functional
HL-60 [21] = assay: Growth inhibition against human HL60 cells assessed as cell viability at 10 uM after 48 hrs by trypan blue based microscopic analysis in presence of superoxide dismutase; format: functional; how it was run: as §7
Raji [22] = assay: Growth inhibition against human Raji cells assessed as cell viability at 10 uM after 24 hrs by trypan blue based microscopic analysis; format: functional
Raji [23] = assay: Induction of apoptosis in human Raji cells assessed as late apoptotic or secondary necrotic cells at 10 uM after 24 hrs by measuring phosphatidylserine translocation using annexin V-FITC/propidium iodide staining by FACS (reference value: 2.2 %); format: functional
UT7 = assay: Cytotoxicity against human UT7 cells assessed as cell growth inhibition at 10 uM after 7 days by trypan blue based microscopic analysis; format: functional; how it was run: as §2
Raji [24] = assay: Induction of apoptosis in human Raji cells assessed as late apoptotic or secondary necrotic cells at 10 uM after 12 hrs by measuring phosphatidylserine translocation using annexin V-FITC/propidium iodide staining by FACS (reference value: 2.2 %); format: functional
K562 [25] = assay: Induction of myeloperoxidase expression in human K562 cells after 24 hrs by flow cytometry; format: functional; how it was run: as §1
Raji [26] = assay: Growth inhibition against human Raji cells assessed as cell viability at 10 uM preincubated with N-acetyl-L-cysteine for 30 mins measured after 48 hrs by trypan blue based microscopic analysis; format: functional; how it was run: as §3
K562 [27] = assay: Cytotoxicity against human K562 cells assessed as cell growth inhibition at 10 uM after 7 days by trypan blue based microscopic analysis; format: functional; how it was run: as §2
Raji [28] = assay: Induction of apoptosis in human Raji cells assessed as early apoptotic cells at 10 uM after 12 hrs by measuring phosphatidylserine translocation using annexin V-FITC/propidium iodide staining by FACS (reference value: 3.7 %); format: functional
K562 [29] = assay: Induction of 67 kDa laminin receptor expression in human K562 cells after 24 hrs by flow cytometry analysis; format: functional, cell-based; how it was run: as §4
HL-60 [30] = assay: Induction of myeloperoxidase expression in human HL60 cells after 24 hrs by flow cytometry; format: functional; how it was run: as §1
Raji [31] = assay: Induction of apoptosis in human Raji cells assessed as early apoptotic cells at 10 uM after 6 hrs by measuring phosphatidylserine translocation using annexin V-FITC/propidium iodide staining by FACS (reference value: 3.7 %); format: functional
HL-60 [32] = assay: Growth inhibition against human HL60 cells assessed as cell viability at 10 uM after 48 hrs by trypan blue based microscopic analysis in presence of catalase; format: functional; how it was run: as §7
HL-60 [33] = assay: Cell cycle arrest in human HL60 cells by assessed as accumulation at subG1 phase at 10 uM using propidium iodide staining by flow cytometry in presence of superoxide dismutase and catalase; format: functional; how it was run: as §5
Raji [34] = assay: Growth inhibition against human Raji cells assessed as cell viability at 10 uM after 48 hrs by trypan blue based microscopic analysis in presence of superoxide dismutase and catalase; format: functional; how it was run: as §7
HL-60 [35] = assay: Cell cycle arrest in human HL60 cells by assessed as accumulation at subG1 phase at 10 uM using propidium iodide staining by flow cytometry; format: functional; how it was run: as §5
HL-60 [36] = assay: Induction of apoptosis in human HL60 cells assessed as intracellular caspase-3 activation after 24 hrs (reference value: 1.3 %); format: functional
Raji [37] = assay: Growth inhibition against human Raji cells assessed as cell viability at 10 uM after 48 hrs by trypan blue based microscopic analysis in presence of catalase; format: functional; how it was run: as §7
Raji [38] = assay: Induction of apoptosis in human Raji cells assessed as necrotic cells at 10 uM after 12 hrs by measuring phosphatidylserine translocation using annexin V-FITC/propidium iodide staining by FACS (reference value: 3.4 %); format: functional
Raji [39] = assay: Growth inhibition against human Raji cells assessed as cell viability at 10 uM after 48 hrs by trypan blue based microscopic analysis in presence of superoxide dismutase; format: functional; how it was run: as §7

## O=C(O[C@@H]1Cc2c(O)cc(O)cc2O[C@@H]1c1cc(O)c(O)c(O)c1)c1cc(O)c(O)c(O)c1 [EPIGALOCATECHIN GALLATE]
Raji [1]
  Activity: 4.5%
Raji [2]
  growth inhibition (GI): Dose-dependent effect
Raji [3]
  Activity: 5.3%
Raji [4]
  Activity: 3.5%
HL-60 [5]
  growth inhibition (GI): Active
HL-60 [6]
  Activity: Active
Raji [7]
  Activity: 8.5%
Raji [8]
  Activity: 5.9%
Raji [9]
  Activity: 5.4%
Raji [10]
  Activity: inactive
K562 [11]
  Activity: inactive
HL-60 [12]
  Activity: 4.2%
HL-60 [13]
  growth inhibition (GI): Dose-dependent effect
Raji [14]
  Activity: 14.9%
HL-60 [15]
  Activity: inactive
Raji [16]
  Activity: 4.5%
Raji [17]
  Activity: tde
Raji [18]
  Activity: 3.8%
HL-60 [19]
  growth inhibition (GI): inactive
HL-60 [20]
  Activity: Active
HL-60 [21]
  growth inhibition (GI): Active
Raji [22]
  Activity: Active
Raji [23]
  Activity: 13%
UT7
  growth inhibition (GI): inactive
Raji [24]
  Activity: 7.8%
K562 [25]
  Activity: 14.3%
Raji [26]
  growth inhibition (GI): Active
K562 [27]
  growth inhibition (GI): inactive
Raji [28]
  Activity: 7.7%
K562 [29]
  Activity: Active
HL-60 [30]
  Activity: 49.2%
Raji [31]
  Activity: 5.1%
HL-60 [32]
  growth inhibition (GI): Active
HL-60 [33]
  Activity: 2.6%
Raji [34]
  growth inhibition (GI): inactive
HL-60 [35]
  Activity: 45.9%
HL-60 [36]
  Activity: 2.7%
Raji [37]
  growth inhibition (GI): Active
Raji [38]
  Activity: 6.7%
Raji [39]
  growth inhibition (GI): Active
